GASC-1 inh = human JMJD2C demethylase inhibition; Q9H3R0; GST-JMJD2C(1-420) H3K9me3 demethylation, DELFIA europium; inhibition, % at 2.35 µM; hit rate 0.069% among 330,000; AID 2099;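 active means more than half of a compound's replicate wells show inhibition beyond 50%, single wells judged on their own value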;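 further: signal counts dimethyl H3K9 product captured on neutravidin plate; 0% = median of DMSO wells and 100% = 0.3 times that DMSO median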
HTR2A ag = mouse HTR2A agonism via beta-arrestin recruitment; P35363; activation, % at 7.6 µM; hit rate 0.66% among 360,000; CHO-K1 mHTR2A beta-arrestin complementation, luminescence; percent of 30 µM serotonin response;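 active means activation above a run cutoff, the mean activation of all tested compounds plus 3 SD, cut at about 14% in these data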;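 further: 0% = plate median of compound wells and 100% = 30 µM serotonin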
PP1 counter = counter-screen for PP5 inhibitors: inhibitors of human PP1-alpha; inhibition, % at 6.7 µM; P62136; purified PP1alpha, OMFP fluorescence; hit rate 0.9% among 320,000;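 active means inhibition above the mean inhibition of all tested compounds plus 3 SD, computed separately for each screening campaign, cut at about 15% in these data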
Target sequence (P62136 whole entry, looked up): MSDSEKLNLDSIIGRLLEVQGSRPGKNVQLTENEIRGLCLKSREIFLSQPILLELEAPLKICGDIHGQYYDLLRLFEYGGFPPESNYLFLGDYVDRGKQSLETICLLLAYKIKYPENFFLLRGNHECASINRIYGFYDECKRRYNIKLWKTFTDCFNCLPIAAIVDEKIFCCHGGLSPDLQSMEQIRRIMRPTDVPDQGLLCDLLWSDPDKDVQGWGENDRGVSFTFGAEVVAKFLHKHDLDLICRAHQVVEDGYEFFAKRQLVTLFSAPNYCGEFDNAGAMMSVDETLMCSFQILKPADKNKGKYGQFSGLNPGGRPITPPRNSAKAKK
PP5 inh = PP5 (human) phosphatase inhibition | hit rate 0.18% among 320,000 | AID 1987 | inhibition, % at 6.7 µM | purified PP5c, OMFP substrate fluorescence;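 active means inhibition above the campaign's mean inhibition across all tested compounds plus 3 SD, cut at about 9.5% in these data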;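 further: 0% = DMSO only and 100% = 100 µM cantharidin control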
T cell HTS = modulates CD8 T cell binding to vesicles; 2C CD8+ T cell-vesicle binding, flow cytometry; hits give low values; response (vesicle binding), % at 7 µM; hit rate 0.068% among 330,000;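 active means response, share of CD8 T cells binding vesicles, and their 90th percentile fluorescence all below set limits, cut at about 80% in these data, passing the limit was not always enough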;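 further: values below 100% mean blocked vesicle binding to the CD8+ T cells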
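Assay system – 2C mouse CD8+ T cells · Also added – QL9-loaded Drosophila micro-vesicles · Timing – Cell–vesicle co-incubation 1.5 h at 37 °C, staining 20 min on ice · Signal – flow cytometry of vesicle-bound cells · Measure – percent CD8+ FL2 mean versus row control · Controls – Peptide-free naked vesicles (low) and QL9 vesicles with 0.7% DMSO vehicle (high)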
PP1 inh confirm = human PP1 phosphatase inhibition, confirmation; shares compounds with PP1 counter; purified PP1alpha, OMFP substrate fluorescence; inhibition, % at 6.7 µM; hit rate 52% among 1,900;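 active means mean PP1 inhibition above a set limit taken from the earlier primary screen, cut at about 15% in these data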
PP5 inh counter = inhibits human PP5 phosphatase in PP1 counter-screen | shares compounds with PP1 counter | purified PP5c, OMFP fluorescence | inhibition, % at 6.7 µM | hit rate 4% among 1,900;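 active means mean PP5 inhibition over triplicate wells above about 9.5% taken from the earlier PP1 screen, limit read from the data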
Active calls of the source: *; i = inactive; . = no result given. This is a sample that favours compounds with a hit; in the whole collection about 1.7% have one here.

SMILES | GASC-1 inh | HTR2A ag | PP1 counter | PP5 inh | T cell HTS | PP1 inh confirm | PP5 inh counter
Nc1nn(-c2ccccc2)c(N)c1N=Nc1ccccc1 | -3 | -5 | -1 | -5 | 271 | . | .
COc1cc(/C=C2/SC(=S)N(Cc3ccccc3)C2=O)ccc1OCC(=O)O | 8 | 6 | 20* | 2 | 166 | 12 | -1
Cc1ccc(C)c(Cn2nnc3c(=O)[nH]c(C(=O)NCc4ccco4)nc32)c1 | 4 | -8 | 19* | 1 | 197 | 4 | -5
C#CCn1cc(/C=N/Nc2nc3ccccc3[nH]2)c2ccccc21 | 0 | -9 | 22* | 7 | 233 | 24* | 2
CCOc1ccc(NC(=O)CN(C)C(=O)CCN2C(=O)C3CC=CCC3C2=O)cc1OCC (configuration not stated) | -3 | -1 | -6 | -1 | 260 | . | .
N#Cc1cccc(NC(=O)CNc2cccc(S(=O)(=O)N3CCCC3)c2)c1 | -7 | -11 | 21* | 1 | 214 | -5 | -4
c1ccc(-c2c(-c3ccccc3)n(Cc3ccco3)c3ncnc(NCCCn4ccnc4)c23)cc1 | 0 | 1 | 24* | 4 | 361 | 15 | 3
Cc1cc2c(s1)c1cnn(CC(=O)NCCc3ccccc3)c(=O)c1n2C | 16 | . | 20* | 1 | 436 | 11 | -2
COc1ccc(C(=O)c2sc3nc(-c4ccccc4)ccc3c2N)cc1OC | 49 | -6 | 20* | 0 | 254 | 13 | -4
COc1ccc(COC(=O)CN2C(=O)NC3(CC(C)CC(C)(C)C3)C2=O)cc1F (configuration not stated) | 1 | 4 | . | . | 283 | . | .
O=C(Nc1nc(-c2ccccn2)cs1)Nc1ccc(F)cc1F | 9 | -11 | 38* | 2 | 505 | 42* | -1
O=C(Cc1ccc(NC(=O)C2CCCN(C(=O)C3CCCCC3)C2)cc1)Nc1ccc(C(=O)N2CCOCC2)cc1 (configuration not stated) | . | 3 | . | . | . | . | .
O=C(CCCOc1ccc(Cl)cc1)NC1CCCCC1 | 16 | -3 | -3 | 3 | 263 | . | .
C#CCOCCOCCOCCNc1nc(N2CCN(C(=O)[C@H]([C@@H](C)CC)n3cc([C@@H](N)CC(C)C)nn3)CC2)nc(N2CCN(C(=O)[C@H](Cc3cc4ccccc4[nH]3)n3cc([C@@H](N)Cc4ccc(O)cc4)nn3)CC2)n1 | -2 | . | 25* | 7 | 361 | -15 | 6
COC(=O)c1ccc(CSc2nc3scc(-c4cccs4)c3c(=O)[nH]2)o1 | -7 | -5 | 22* | 1 | 214 | 9 | -2
O=C(NCCN1CCOCC1)c1cc(-c2ccc(Br)cc2)on1 | 8 | 3 | -4 | 3 | 381 | . | .
CC(=O)Nc1ccc(C(=O)OCC(=O)NCc2ccc(Cl)cc2)cc1 | 19 | . | 1 | 2 | 304 | . | .
Cc1cc(-c2n[nH]c(=S)n2/N=C/c2ccc(Cl)c([N+](=O)[O-])c2)n[nH]1 | -5 | 1 | 2 | 0 | 608 | . | .
O=C(N/N=C/c1cc([N+](=O)[O-])ccc1O)c1cccc2cc[nH]c12 | 9 | -2 | 29* | 1 | 505 | 20* | -4
Cc1ccc(S(=O)(=O)n2ccc3c(OCCOCCSCC(NC(=O)OC(C)(C)C)C(=O)O)cccc32)cc1 (configuration not stated) | 2 | -6 | 21* | 6 | 199 | 9 | 4
C#CCOCCOCCOCCNc1nc(N2CCN(C(=O)CCCCCCCCCCNC(=O)Cn3cc(C[C@@H](C)O)nn3)CC2)nc(N2CCN(C(=O)CCCCCCCCCCNC(=O)[C@@H](CCSC)n3cc(CCO)nn3)CC2)n1 | . | -4 | 6 | 2 | 328 | . | .
O=C(c1ccccc1)c1ccc(N2CCOCC2)cc1 | . | 5 | . | . | . | . | .
O=C(CCN1C(=O)/C(=C\c2ccccc2F)SC1=S)Nc1ccc(C(=O)O)c(O)c1 | 0 | -2 | 20* | 4 | 403 | 20* | 2
COc1cc(/C=N/NC(=O)c2cccc(N3CCCC3=O)c2)ccc1O | -4 | 7 | 2 | -1 | 229 | . | .
CN(CC1CCCO1)S(=O)(=O)c1ccc(C(=O)Nc2nc3cc4c(cc3s2)OCO4)cc1 (configuration not stated) | -1 | 0 | 23* | 4 | 781 | 26* | -4
N#CCC(=O)N/N=C/c1cc(Br)ccc1OCc1cccc2ccccc12 | -4 | -1 | 21* | 3 | i | -1 | 1
CCOC(=O)c1nn(-c2ccccc2C)c2nc(-c3ccc(C)cc3)c(C#N)c(=O)n12 | -12 | -2 | -2 | 1 | 251 | . | .
Cc1nc(N(CCO)C2CCCCC2)c2nnn(Cc3ccccc3)c2n1 | -11 | 0 | 1 | 2 | 202 | . | .

High-throughput results (PubChem BioAssay)
